A short description of data set [1]: Selectivity index, ratio of IC50 for human HepG2 cells to MIC=>90 for Mycobacterium tuberculosis H37Rv. It is filed as toxicity. The following applies: read-out: Selectivity Index.
Data set [2] can be described thus: Inhibition of Mycobacterium tuberculosis DprE1 expressed in Escherichia coli BL21(DE3) by fluorescence based assay. The gist of the method:
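Buffer: 50 mM Hepes pH 7.5, 100 mM NaCl, 1.5% DMSO, 100 µM Tween-20, 2 µM FAD, 50 µM resazurin. DprE1 (1 µM) with 1 mM FPR at 30 °C across inhibitor concentrations. Resorufin formation followed by fluorescence (ex 530/em 595 nm).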

Data set [3] in a line: AUC (0 to 24 hrs) in BALB/C mouse at 10 mg/kg, iv by LC/TSQ quantum access mass spectrometry. On the set-up: time < 24 hr, dose 10 mg/kg, route intravenous. The following applies: in vivo. The class given is ADME, organism-based. In short, it runs like this:
(§1)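 Male Balb/c mice (22–23 g), three per route. Single dose of 25 mg/kg p.o. (2.5 mg/mL in 0.5% carboxymethyl cellulose + 0.5% Tween 80) or 10 mg/kg i.v. (2.0 mg/mL in 20% HP-β-CD with 4 mol/L HCl). Blood sampled 5, 15, 30 min, 1, 2, 4, 7, 24 h. Plasma extracted with acetonitrile plus terfenadine internal standard, then LC-MS/MS on a C18 column. F = (AUCpo×dose_iv)/(AUCiv×dose_po).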

Data set [4] is described as follows: Metabolic stability in CD-1 mouse liver microsomes assessed as parent compound remaining at 1 uM measured after 30 mins in presence of NADPH by LC-MS/MS analysis. The following applies: read-out: Stability. It is filed as ADME, Microsome. The gist of the method:
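Male CD-1 mouse or pooled human liver microsomes (1 mg/mL protein), compound at 1 µM, 37 °C. Reaction started with 1 mM NADPH and quenched with cold ACN/MeOH containing internal standard. Parent remaining measured by LC-MS/MS; the 30-min value is normalised to time zero.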

In data set [5] the test system is Mycobacterium tuberculosis. Briefly: Antimicrobial activity against Mycobacterium tuberculosis H37Rv infected in BALB/C mouse assessed as bacterial burden in mouse lung at 100 mg/kg, po administered via gavage treated 5 times per week for 3 weeks starting from day 10 post infection (reference value: 7.102 +/- 0.152 log10CFU). It is filed as functional.
A further data set addresses T1, Cytochrome P450 1A2 (Homo sapiens, UniProt P05177).
T1 sequence (P05177 whole entry): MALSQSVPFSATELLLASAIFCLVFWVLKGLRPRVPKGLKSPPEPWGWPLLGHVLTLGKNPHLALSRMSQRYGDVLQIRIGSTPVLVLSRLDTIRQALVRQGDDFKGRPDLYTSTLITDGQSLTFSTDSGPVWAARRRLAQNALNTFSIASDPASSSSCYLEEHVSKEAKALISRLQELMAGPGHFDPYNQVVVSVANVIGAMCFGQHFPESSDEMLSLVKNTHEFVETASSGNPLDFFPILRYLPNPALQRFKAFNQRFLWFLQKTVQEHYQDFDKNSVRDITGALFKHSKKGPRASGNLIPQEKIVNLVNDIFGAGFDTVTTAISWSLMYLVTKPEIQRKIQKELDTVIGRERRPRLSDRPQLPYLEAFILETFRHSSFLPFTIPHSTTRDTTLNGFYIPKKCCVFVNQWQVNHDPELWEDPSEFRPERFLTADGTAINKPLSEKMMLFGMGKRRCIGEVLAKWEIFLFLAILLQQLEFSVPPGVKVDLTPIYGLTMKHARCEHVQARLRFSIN
Briefly: Inhibition of CYP1A2 in human liver microsomes after 20 mins by LC-MS/MS analysis. It is filed as ADME. In short, it runs like this: (§2)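 Compound at 0.1–50 µM incubated 20 min with human liver microsomes (0.2 mg/mL) and the CYP isoform, alongside isoform-specific probe substrates. Substrate remaining measured by LC-MS/MS at each concentration to derive IC50.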

Another data set concerns the target Cytochrome P450 2C9 (Homo sapiens, UniProt P11712). Kind of data set: Inhibition of CYP2C9 in human liver microsomes after 20 mins by LC-MS/MS analysis. The class given is ADME. In short, it runs like this: as §2
The subject of a further data set is Vero. Briefly: Cytotoxicity against African green monkey Vero cells assessed as reduction in cell viability after 48 hrs by MTT assay. The class given is cell-based. Conditions: Chlorocebus sabaeus. The gist of the method: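 Vero or HepG2 cells in RPMI1640 with 10% FBS at 37 °C, 5% CO2, seeded at 4×10^5 cells/mL. Threefold dilutions at 64–0.26 µg/mL final for 48 h. Cells then washed with HBSS, MTT added for 4 h, absorbance read at 492 nm. IC50 taken relative to untreated control.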

A short description of data set [6]: AUC (0 to infinity) in BALB/C mouse at 25 mg/kg, po by LC/TSQ quantum access mass spectrometry. The arrangement: dose 25 mg/kg, time infinity, route oral. It is filed as ADME, organism-based. Conditions: in vivo. In short, it runs like this: as §1
Data set [7] has as its system Mycobacterium tuberculosis. Kind of data set: Antimicrobial activity against Mycobacterium tuberculosis H37Rv after 7 days by MABA. It is filed as functional. The following applies: 168 h. In short, it runs like this: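 Strain H37Rv or clinical isolates grown to late log phase in 7H9-ADC-TG, washed, resuspended in PBS, filtered (8 µm) and frozen. On day 7 Tween 80 and alamar blue added, read 16–24 h later (ex 530/em 590). MIC = lowest concentration giving ≥90% fluorescence reduction versus bacterium-only controls.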

The target in data set [8] is Voltage-gated inwardly rectifying potassium channel KCNH2 (Homo sapiens, UniProt Q12809). Kind of data set: Inhibition of human ERG expressed in HEK293 cells by whole-cell patch clamp assay. It is filed as cell-based. The gist of the method:
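HEK293 cells stably transfected with hERG. Current recorded by whole-cell manual patch clamp at 25 °C, sampled at 10 kHz. Five concentrations tested (30, 10, 3.0, 1.0, 0.3 µM) in duplicate for IC50, with dofetilide as positive control.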

A short description of data set [9]: Intrinsic clearance in CD-1 mouse hepatocytes assessed per million cells at 1 uM incubated up to 120 mins by LC-MS/MS analysis. The class given is ADME, cell-based, Hepatocyte. The following applies: read-out: CLH. The gist of the method: (§3)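 Pooled male CD-1 mouse or pooled human hepatocytes at 1 million cells/mL final, compound at 1 µM. Incubated at 37 °C in a CO2 incubator with shaking (~100 rpm). Samples taken at 0, 15, 30, 60, 90 and 120 min and quenched with cold ACN/MeOH containing internal standard. Parent compound remaining measured by LC-MS/MS.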

Data set [10] in a line: Cmax in BALB/C mouse at 25 mg/kg, po by LC/TSQ quantum access mass spectrometry. The class given is ADME, organism-based. The arrangement: dose 25 mg/kg, route oral. The following applies: in vivo. The gist of the method:
as §1

A short description of data set [11]: Half life in CD-1 mouse hepatocytes assessed per million cells at 1 uM incubated up to 120 mins by LC-MS/MS analysis. The class given is ADME, cell-based, Hepatocyte. In short, it runs like this: as §3
The nature of data set [12]: Acute toxicity in po dosed BALB/C mouse assessed as mortality administered as single dose measured during 7 days observation period. It is filed as organism-based. Conditions: in vivo. The gist of the method: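 Female Balb/c mice (18–21 g), ten animals, given one oral dose of 2 g/kg. Survivors counted after 7 days of observation.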
Another data set addresses Cytochrome P450 2D6 (Homo sapiens, UniProt P10635). Briefly: Inhibition of CYP2D6 in human liver microsomes after 20 mins by LC-MS/MS analysis. It is filed as ADME. The gist of the method: as §2
Data set [13] in a line: Clearance in BALB/C mouse at 10 mg/kg, iv by LC/TSQ quantum access mass spectrometry. It is filed as ADME, organism-based. Conditions: in vivo. The gist of the method: as §1
Data set [14] in a line: AUC (0 to infinity) in BALB/C mouse at 10 mg/kg, iv by LC/TSQ quantum access mass spectrometry. The class given is ADME, organism-based. The following applies: in vivo. The arrangement: dose 10 mg/kg, route intravenous, time infinity. The gist of the method:
as §1

Data set [15] in a line: Oral bioavailability in BALB/C mouse at 25 mg/kg by LC/TSQ quantum access mass spectrometry. The class given is ADME, organism-based. The following applies: in vivo. The gist of the method:
as §1

Molecules are shown by their SMILES.

Sequence of Cytochrome P450 2D6 (P10635 whole entry): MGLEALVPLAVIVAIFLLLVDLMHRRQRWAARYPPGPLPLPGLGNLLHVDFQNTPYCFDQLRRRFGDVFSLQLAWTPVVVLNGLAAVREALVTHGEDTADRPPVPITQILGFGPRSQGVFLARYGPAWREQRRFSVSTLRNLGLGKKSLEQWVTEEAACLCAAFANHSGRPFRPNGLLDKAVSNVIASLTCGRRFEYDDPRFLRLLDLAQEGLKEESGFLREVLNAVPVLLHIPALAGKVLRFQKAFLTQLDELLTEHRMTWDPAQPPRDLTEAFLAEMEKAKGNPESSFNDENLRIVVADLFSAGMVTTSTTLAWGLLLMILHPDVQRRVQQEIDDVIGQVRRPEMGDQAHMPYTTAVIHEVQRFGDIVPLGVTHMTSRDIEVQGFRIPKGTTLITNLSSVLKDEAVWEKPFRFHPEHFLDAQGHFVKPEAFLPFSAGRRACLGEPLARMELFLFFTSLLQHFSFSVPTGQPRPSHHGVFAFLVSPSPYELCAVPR
Sequence of Voltage-gated inwardly rectifying potassium channel KCNH2 (Q12809 whole entry): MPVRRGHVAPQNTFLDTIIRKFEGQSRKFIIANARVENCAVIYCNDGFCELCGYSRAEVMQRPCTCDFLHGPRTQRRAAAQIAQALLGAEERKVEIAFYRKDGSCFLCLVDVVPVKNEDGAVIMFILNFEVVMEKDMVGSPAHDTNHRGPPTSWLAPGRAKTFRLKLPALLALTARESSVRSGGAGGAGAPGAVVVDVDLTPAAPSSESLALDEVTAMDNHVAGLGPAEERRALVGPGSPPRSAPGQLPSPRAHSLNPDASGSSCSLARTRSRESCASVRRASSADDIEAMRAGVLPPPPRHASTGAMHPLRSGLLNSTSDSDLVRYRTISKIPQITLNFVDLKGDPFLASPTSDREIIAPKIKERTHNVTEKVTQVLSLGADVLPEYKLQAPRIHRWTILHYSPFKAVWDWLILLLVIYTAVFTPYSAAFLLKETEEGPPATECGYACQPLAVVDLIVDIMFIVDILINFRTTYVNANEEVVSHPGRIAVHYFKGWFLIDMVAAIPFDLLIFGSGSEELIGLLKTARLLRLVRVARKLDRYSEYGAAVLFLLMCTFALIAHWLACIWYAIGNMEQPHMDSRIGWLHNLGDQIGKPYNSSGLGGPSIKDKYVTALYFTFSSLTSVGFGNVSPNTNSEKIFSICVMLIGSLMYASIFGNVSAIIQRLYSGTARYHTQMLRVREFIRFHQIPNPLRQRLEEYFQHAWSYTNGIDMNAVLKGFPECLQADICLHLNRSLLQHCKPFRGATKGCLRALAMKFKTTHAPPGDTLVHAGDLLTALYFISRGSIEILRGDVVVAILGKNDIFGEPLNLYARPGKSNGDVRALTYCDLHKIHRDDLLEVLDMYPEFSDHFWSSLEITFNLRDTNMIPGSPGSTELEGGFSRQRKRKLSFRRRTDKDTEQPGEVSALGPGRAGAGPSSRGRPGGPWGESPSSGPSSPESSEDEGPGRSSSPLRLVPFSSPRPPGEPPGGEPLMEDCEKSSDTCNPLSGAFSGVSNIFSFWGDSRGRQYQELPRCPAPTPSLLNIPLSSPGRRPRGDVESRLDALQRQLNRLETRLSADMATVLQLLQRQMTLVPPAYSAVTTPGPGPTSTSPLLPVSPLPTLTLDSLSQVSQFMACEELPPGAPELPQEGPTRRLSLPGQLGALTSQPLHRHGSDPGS
Sequence of Cytochrome P450 2C9 (P11712 whole entry): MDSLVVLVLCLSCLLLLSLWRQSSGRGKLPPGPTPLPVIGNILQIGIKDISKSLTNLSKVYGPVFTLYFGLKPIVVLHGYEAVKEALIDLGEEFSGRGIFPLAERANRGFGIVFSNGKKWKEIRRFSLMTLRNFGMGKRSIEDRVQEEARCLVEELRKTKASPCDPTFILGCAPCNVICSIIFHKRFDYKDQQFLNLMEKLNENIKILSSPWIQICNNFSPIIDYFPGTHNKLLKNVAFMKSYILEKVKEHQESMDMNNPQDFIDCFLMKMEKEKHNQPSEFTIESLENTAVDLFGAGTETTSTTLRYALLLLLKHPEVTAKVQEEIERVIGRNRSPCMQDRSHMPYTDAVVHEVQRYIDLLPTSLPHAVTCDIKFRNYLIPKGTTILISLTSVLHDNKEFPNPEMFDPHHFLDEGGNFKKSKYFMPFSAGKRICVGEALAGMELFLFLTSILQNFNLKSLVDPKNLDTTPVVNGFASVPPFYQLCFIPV

Consider `O=c1cc(N2CCN(CC3CCCCC3)CC2)sc2c([N+](=O)[O-])cc(C(F)(F)F)cc12`, for which the selectivity ratio in data set [1] is > 4000. Besides, the IC50 was 4.53 µM in [2]; > 50 µM at Cytochrome P450 1A2; > 50 µM against Cytochrome P450 2C9; > 64 µg/mL in the data set with Vero; > 30 µM in data set [8]; > 50 µM against Cytochrome P450 2D6. For the same compound, the AUC(0-t) at 24 h in data set [3] turned out to be 4950 ng·h/mL. The remaining at 0.5 h, 1 µM in data set [4] worked out at 61.5%. Moreover, the Activity in [5] came out at 1.678 log10CFU. Also, the AUC(0-inf) in data set [6] came to 1700 ng·h/mL; in [14] it was 5180 ng·h/mL. Moreover, the MIC90 in [7] is < 0.016 µg/mL. Besides, the hepatocyte CLint at 1 µM in [9] worked out at 1.5 µL/min/1e6 cells. In data set [10], this compound came in with a Cmax of 588 ng/mL. In addition, in data set [11], the half-life at 1 µM turned out to be 7.7 h. In addition, in [12], the LD50 at 168 h is > 2000 mg/kg. Besides, the clearance in data set [13] stood at 32.3 mL/min/kg. Moreover, in [15], the bioavailability was found to be 13.1%.

The record behind these values is ChEMBL document CHEMBL4382210, “Identification of novel benzothiopyranone compounds against Mycobacterium tuberculosis through scaffold morphing from benzothiazinones” (Eur J Med Chem, 2018).
